We go through 13 compounds from publication PMC6322912 (Biochemistry, 2018).

The target in the first assay is T1, SAMHD1 (Homo sapiens, UniProt Q9Y3Z3). Put plainly: Dose–response SAMHD1 dNTPase assay. Format: biochemical.
T1 sequence (Q9Y3Z3 whole entry): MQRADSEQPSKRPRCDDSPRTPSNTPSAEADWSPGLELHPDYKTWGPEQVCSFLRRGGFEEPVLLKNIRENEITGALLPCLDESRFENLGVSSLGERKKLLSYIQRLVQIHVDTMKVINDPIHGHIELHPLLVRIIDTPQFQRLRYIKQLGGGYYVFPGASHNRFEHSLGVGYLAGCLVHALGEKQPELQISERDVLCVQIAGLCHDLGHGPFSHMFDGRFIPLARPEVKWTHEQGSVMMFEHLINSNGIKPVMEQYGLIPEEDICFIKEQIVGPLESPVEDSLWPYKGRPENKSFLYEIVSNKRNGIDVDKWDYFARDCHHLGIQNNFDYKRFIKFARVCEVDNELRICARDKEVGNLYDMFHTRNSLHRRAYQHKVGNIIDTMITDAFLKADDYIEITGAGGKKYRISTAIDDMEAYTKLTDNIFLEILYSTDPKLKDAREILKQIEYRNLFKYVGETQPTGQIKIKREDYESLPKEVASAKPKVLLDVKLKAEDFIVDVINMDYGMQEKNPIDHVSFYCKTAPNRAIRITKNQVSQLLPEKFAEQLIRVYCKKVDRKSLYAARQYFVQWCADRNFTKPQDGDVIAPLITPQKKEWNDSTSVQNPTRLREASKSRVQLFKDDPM
Settings: not given
Take `Nc1cc(-c2ccncc2)c[nH]c1=O` [Amrinone]: the IC50 was below 250 µM.

On to `CN1C[C@H](C(=O)N[C@]2(C)O[C@@]3(O)[C@@H]4CCCN4C(=O)[C@H](Cc4ccccc4)N3C2=O)C=C2c3cccc4[nH]cc(c34)C[C@H]21` [Ergotamine], for which the IC50 was below 250 µM.

In turn, `CC[C@H](c1ccc(O)cc1)[C@@H](CC)c1ccc(O)cc1` [Hexestrol] had an IC50 below 250 µM.

As for `N[C@@H](Cc1cc(I)c(Oc2cc(I)c(O)c(I)c2)c(I)c1)C(=O)O` [L-Thyroxine], the IC50 was below 250 µM.

Take `COC(=O)c1ccc(O)c2nc3c(C=O)c(O)cc(O)c3nc12` [Lomofungin]: the IC50 is below 250 µM.

As to `CC(C)(O)c1ccccc1CC[C@@H](SCC1(CC(=O)O)CC1)c1cccc(/C=C/c2ccc3ccc(Cl)cc3n2)c1` [Montelukast], the half-inhibitory concentration (IC50) was below 250 µM.

On to `CC1=C(CC(=O)O)c2cc(F)ccc2/C1=C\c1ccc([S+](C)[O-])cc1` (stereo not shown) [Sulindac], for which the IC50 was below 250 µM.

Compound `CC1=C(/C=C/C(C)=C/C=C/C(C)=C/C(=O)O)C(C)(C)CCC1` [retinoic acid] gave an IC50 below 250 µM.

The same assay, now with this note: 150 μM dCTP substrate; tetramer preformed with 10 μM GTP and 25 μM dATPαS.
`Nc1nc2c(ncn2[C@H]2C[C@H](O)[C@@H](COP(O)(=S)OP(=O)(O)OP(=O)(O)O)O2)c(=O)[nH]1` (stereo partly drawn) [dGTPαS, deoxyguanosine triphosphate α S]: the “Inhibition of preactivated SAMHD1 dCTPase activity” value is “inhibition”.

The same assay, now with this note: read-out: SAMHD1 inhibition in dose–response dNTPase assays.
In the case of `CCCCCOC(=O)Nc1nc(=O)n([C@@H]2O[C@H](C)[C@@H](O)[C@H]2O)cc1F` [Capecitabine], the inhibition at 500 µM is around 25%.

For the compound `Nc1nc2c(ncn2CCC(CO)CO)c(=O)[nH]1` [Penciclovir], the inhibition at 500 µM is around 25%.

On to `CC(=O)CCCCn1c(=O)c2c(ncn2C)n(C)c1=O` [Pentoxifylline], for which the inhibition at 500 µM was around 25%.

Another assay addresses T1, SAMHD1. Description: b4NPP–SAMHD1 HTS. Conditions: increasing concentrations of dGTP; normalized to no dGTP. Format: biochemical. In a few lines:
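Recombinant SAMHD1 was expressed in E. coli BL21* as an MBP fusion, tag-cleaved, and purified by heparin and size-exclusion chromatography. Nucleotide was added, then 2 mM final b4NPP. A410 was read over 45 min; rates came from 0–20 min slopes, with no-enzyme baseline.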
With `Nc1nc2c(ncn2[C@H]2C[C@H](O)[C@@H](COP(=O)(O)OP(=O)(O)OP(=O)(O)O)O2)c(=O)[nH]1` [dGTP], the “Inhibition of SAMHD1-mediated b4NPP hydrolysis” value is listed as “completely inhibited”.

As usually defined, the IC50 is the concentration at which inhibition is half-maximal. Low readings indicate inhibition by little substance, high ones a need for much substance. What is called inhibition is how much of the control response was suppressed.
